From ChEMBL document CHEMBL1795344, “Design, synthesis and antitumor evaluation of phenyl N-mustard-quinazoline conjugates” (Bioorg Med Chem, 2011) come the findings set out here.

The test system of series [1] is CCRF-CEM. Put plainly: Cytotoxicity against human CCRF-CEM cells after 72 hrs by XTT assay. The class given is functional, cell-based. The gist of the method:
(§1)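 CCRF-CEM and its Taxol- and vinblastine-resistant sublines were incubated 72 h, then given phenazine methosulfate-XTT for 6 h at 37 °C. Absorbance was read at 450 and 630 nm. IC50 came from median-effect analysis of dose-effect data at six or seven concentrations.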

Series [2] deals with MX1. Put plainly: Cytotoxicity against human MX1 cells after 72 hrs by SRB assay. The conditions noted are these: MX1, 72 h. The class given is functional, cell-based. An outline of the steps:
(§2)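 MX-1 and HCT-116 solid tumor cells were exposed 72 h, with growth read by SRB staining on a microplate spectrophotometer. IC50 came from median-effect analysis of dose-effect data at six or seven concentrations.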

A further series deals with HCT-116. Description: Cytotoxicity against human HCT116 cells after 72 hrs by SRB assay. The class given is functional, cell-based. The conditions noted are these: HCT-116, 72 h. An outline of the steps:
as §2

Series [3] relates to CCRF-CEM. Put plainly: Cytotoxicity against human taxol-resistant CCRF-CEM cells after 72 hrs by XTT assay. Type of series: functional, cell-based. The gist of the method:
as §1

Series [4] deals with Mus musculus. Description: Toxicity in human MX1 cells xenografted athymic nude Swiss mouse assessed as mouse mortality at 50 and 60 mg/kg, iv every two days for three times followed by 70 mg/kg, iv every two days for two times. Type of series: organism-based. The following applies: in vivo.
Series [5] relates to CCRF-CEM. Put plainly: Cytotoxicity against human vinblastine-resistant CCRF-CEM cells after 72 hrs by XTT assay. Type of series: functional, cell-based. An outline of the steps: as §1
For series [6], the system named is MX1. Description: Antitumor activity against human MX1 cells xenografted in athymic nude Swiss mouse assessed as tumor growth inhibition at 50 and 60 mg/kg, iv every two days for three times followed by 70 mg/kg, iv every two days for two times relative to control. Type of series: functional. Details: scale not given: the % may be the effect or the level left.

In series [7] the test system is Mus musculus. Description: Toxicity in human MX1 cells xenografted athymic nude Swiss mouse assessed as body weight loss at 50 and 60 mg/kg, iv every two days for three times followed by 70 mg/kg, iv every two days for two times relative to control. The conditions noted are these: in vivo. The class given is organism-based.
Series [8] has as its system CCRF-CEM. Put plainly: Ratio of IC50 for human vinblastine-resistant CCRF-CEM cells to IC50 for human CCRF-CEM cells. Type of series: functional.
Series [9] has as its system CCRF-CEM. Put plainly: Ratio of IC50 for human taxol-resistant CCRF-CEM cells to IC50 for human CCRF-CEM cells. Type of series: functional.
Series [10] can be described thus: Cell cycle arrest in human H1299 cells assessed as accumulation at S phase at 10 uM after 24 hrs using propidium iodide staining by flow cytometry (reference value: 24.9 +/- 3.3%). The following applies: NCI-H1299. The class given is functional, cell-based. An outline of the steps:
(§3)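 H1299 cells were exposed 24 h, then trypsinized, PBS-washed and fixed in ice-cold 70% ethanol for 30 min. They were stained with 4 μg/mL propidium iodide in PBS containing 1% Triton X-100 and 0.1 mg/mL RNase A. Cell-cycle distribution was read by flow cytometry.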

A short description of series [11]: Cell cycle arrest in human H1299 cells assessed as accumulation at G1 phase at 10 uM after 24 hrs using propidium iodide staining by flow cytometry (reference value: 44.8 +/- 3%). The class given is functional, cell-based. The following applies: NCI-H1299. The gist of the method: as §3
The subject of series [12] is PC-3. Put plainly: Cytotoxicity against human PC3 cells after 72 hrs by Alamar blue assay. The conditions noted are these: PC-3, 72 h. The class given is functional, cell-based. An outline of the steps:
(§4)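 H1299 and PC3 cells were exposed 72 h, then given Alamar blue for 6 h at 37 °C. Absorbance was read at 570 and 600 nm. IC50 came from median-effect analysis of dose-effect data at six or seven concentrations.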

Series [13] in a line: Cell cycle arrest in human H1299 cells assessed as accumulation at sub G1 phase at 5 uM after 24 hrs using propidium iodide staining by flow cytometry (reference value: 8.8 +/- 6.9%). The following applies: NCI-H1299. The class given is functional, cell-based. An outline of the steps:
as §3

For series [14], the system named is PC-3. Put plainly: Anticancer activity against human PC3 cells xenografted in athymic nude Swiss mouse assessed as tumor growth inhibition at 55 mg/kg, iv every two days for six times relative to control. Type of series: functional. Also on record: scale not given: the % may be the effect or the level left.
Series [15] deals with Mus musculus. Put plainly: Toxicity in human PC3 cells xenografted athymic nude Swiss mouse assessed as body weight loss at 55 mg/kg, iv every two days for six times relative to control. Type of series: organism-based, PC-3. Also on record: dose 55 mg/kg, route intravenous. The following applies: in vivo.
A short description of series [16]: Cell cycle arrest in human H1299 cells assessed as accumulation at G2/M phase at 20 uM after 24 hrs using propidium iodide staining by flow cytometry (reference value: 21.5 +/- 0.6%). The class given is functional, cell-based. The conditions noted are these: NCI-H1299. The gist of the method: as §3
Series [17] is described as follows: Cell cycle arrest in human H1299 cells assessed as accumulation at S phase at 5 uM after 24 hrs using propidium iodide staining by flow cytometry (reference value: 24.9 +/- 3.3%). Type of series: functional, cell-based. The conditions noted are these: NCI-H1299. An outline of the steps: as §3
The next series has as its system Nucleic Acid. Put plainly: Induction of pEGFP-N1 plasmid DNA interstrand cross-linking at 1 to 20 uM by alkaline agarose gel shift assay. Type of series: nucleic-acid assay. The gist of the method:
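pEGFP-N1 plasmid DNA (1500 ng) was incubated with compound (1, 10, 20 μM) in 3 mM NaCl/1 mM sodium phosphate pH 7.4/1 mM EDTA for 2 h at 37 °C. It was then BamHI-linearized, ethanol-precipitated and denatured in 0.5 N NaOH-10 mM EDTA. Samples were run on a 0.8% alkaline agarose gel at 4 °C, 18 V for 22 h, stained with ethidium bromide.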

Series [18] in a line: Cell cycle arrest in human H1299 cells assessed as accumulation at G1 phase at 20 uM after 24 hrs using propidium iodide staining by flow cytometry (reference value: 44.8 +/- 3%). Type of series: functional, cell-based. The conditions noted are these: NCI-H1299. The gist of the method:
as §3

Series [19] has as its system MX1. Put plainly: Antitumor activity against human MX1 cells xenografted in athymic nude Swiss mouse assessed as tumor growth inhibition at 30 mg/kg, iv every two days for three times followed by 35 mg/kg, iv every two days for 5 times relative to control. Type of series: functional. Also on record: scale not given: the % may be the effect or the level left.
Series [20] is described as follows: Cell cycle arrest in human H1299 cells assessed as accumulation at sub G1 phase at 20 uM after 24 hrs using propidium iodide staining by flow cytometry (reference value: 8.8 +/- 6.9%). The class given is functional, cell-based. The conditions noted are these: NCI-H1299. An outline of the steps: as §3
In series [21] the test system is Mus musculus. Put plainly: Toxicity in human MX1 cells xenografted athymic nude Swiss mouse assessed as body weight loss at 30 mg/kg, iv every two days for three times followed by 35 mg/kg, iv every two days for 5 times relative to control. The conditions noted are these: in vivo. The class given is organism-based.
The subject of series [22] is Mus musculus. Description: Toxicity in human MX1 cells xenografted athymic nude Swiss mouse assessed as mouse mortality at 30 mg/kg, iv every two days for three times followed by 35 mg/kg, iv every two days for 5 times. Type of series: organism-based. The following applies: in vivo.
Series [23] is described as follows: Cell cycle arrest in human H1299 cells assessed as accumulation at S phase at 20 uM after 24 hrs using propidium iodide staining by flow cytometry (reference value: 24.9 +/- 3.3%). The class given is functional, cell-based. The following applies: NCI-H1299. An outline of the steps: as §3
Series [24] in a line: Cell cycle arrest in human H1299 cells assessed as accumulation at G2/M phase at 10 uM after 24 hrs using propidium iodide staining by flow cytometry (reference value: 21.5 +/- 0.6%). The conditions noted are these: NCI-H1299. Type of series: functional, cell-based. An outline of the steps:
as §3

The nature of series [25]: Cell cycle arrest in human H1299 cells assessed as accumulation at G2/M phase at 5 uM after 24 hrs using propidium iodide staining by flow cytometry (reference value: 21.5 +/- 0.6%). The class given is functional, cell-based. The following applies: NCI-H1299. The gist of the method: as §3
Series [26] has as its system Mus musculus. Description: Toxicity in human PC3 cells xenografted athymic nude Swiss mouse assessed as mouse mortality at 55 mg/kg, iv every two days for six times. Details: dose 55 mg/kg, route intravenous. The following applies: in vivo. The class given is organism-based, PC-3.
A short description of series [27]: Cell cycle arrest in human H1299 cells assessed as accumulation at sub G1 phase at 10 uM after 24 hrs using propidium iodide staining by flow cytometry (reference value: 8.8 +/- 6.9%). Type of series: functional, cell-based. The following applies: NCI-H1299. The gist of the method: as §3
The nature of series [28]: Cytotoxicity against human H1299 cells after 72 hrs by Alamar blue assay. The class given is functional, cell-based. The conditions noted are these: NCI-H1299, 72 h. The gist of the method: as §4
The nature of series [29]: Cell cycle arrest in human H1299 cells assessed as accumulation at G1 phase at 5 uM after 24 hrs using propidium iodide staining by flow cytometry (reference value: 44.8 +/- 3%). Type of series: functional, cell-based. The conditions noted are these: NCI-H1299. An outline of the steps: as §3
The subject of series [30] is Mus musculus. Description: Toxicity in human MX1 cells xenografted athymic nude Swiss mouse assessed as mouse mortality at 30 mg/kg, iv every two days for three times followed by 40 mg/kg, iv every two days for 5 times. Type of series: organism-based. The following applies: in vivo.
The subject of series [31] is Mus musculus. Put plainly: Toxicity in human MX1 cells xenografted athymic nude Swiss mouse assessed as body weight loss at 30 mg/kg, iv every two days for three times followed by 40 mg/kg, iv every two days for 5 times relative to control. Type of series: organism-based. The conditions noted are these: in vivo.
The subject of series [32] is MX1. Put plainly: Antitumor activity against human MX1 cells xenografted in athymic nude Swiss mouse assessed as tumor growth inhibition at 30 mg/kg, iv every two days for three times followed by 40 mg/kg, iv every two days for 5 times relative to control. The class given is functional. Also on record: scale not given: the % may be the effect or the level left.

Active and inactive are the calls of the source. The rule behind the calls is not given here.

With `O=C(Nc1ccc(N(CCCl)CCCl)cc1)Nc1ccc2ncnc(Nc3ccc(F)c(Cl)c3)c2c1`, the IC50 in the series on CCRF-CEM [1] is 1 µM; in the series with MX1 [2], 5.38 µM; in the series on HCT-116, 3.36 µM; with CCRF-CEM [3], 1.16 µM; in the series with CCRF-CEM [5], 1.14 µM. The Activity entry in the series with Mus musculus [4] is reported as “Non-toxic”; in the series on MX1 [6] it was 72%; with Mus musculus [7] it was 5%. Moreover, the “Ratio IC50” value turned out to be 1.14 in the series on CCRF-CEM [8] and 1.16 in the series on CCRF-CEM [9].

With `O=C(Nc1ccc(N(CCCl)CCCl)cc1)Nc1ccc2ncnc(Nc3cccc(Cl)c3)c2c1`, the IC50 with CCRF-CEM [1] was 1.66 µM; in the series with PC-3 [12], 10.4 µM; with MX1 [2] it was 7.84 µM; with HCT-116 it was 7.46 µM; in the series on CCRF-CEM [3] it was 4.56 µM; with CCRF-CEM [5] it was 3.26 µM. This molecule showed an IC50 in series [28] of 10.5 µM. Also, the Activity in series [10] turned out to be 28.5%; in [11], 34.8%; in [13], 8.9%; in the series with PC-3 [14] it was 27%; in the series on Mus musculus [15], 11%; in series [16], 12.9%. The Activity is 20.6% in [17]; 28.3% in series [18]; 62% with MX1 [19]; 35.3% in series [20]; 3% in the series with Mus musculus [21]; “Non-toxic” in the series on Mus musculus [22]. Further, the Activity in series [23] was 23.5%; in series [24] it was 29.3%; in series [25], 40%; with Mus musculus [26] it was “Non-toxic”; in [27], 7.5%; in series [29], 30.5%. Further, the outcome with Nucleic Acid was Active. Besides, the “Ratio IC50” value in the series with CCRF-CEM [8] was 1.96; in the series with CCRF-CEM [9], 2.75.

For the molecule `O=C(Nc1ccc(N(CCCl)CCCl)cc1)Nc1ccc2ncnc(Nc3cccc(Cl)c3F)c2c1`, the IC50 in the series with CCRF-CEM [1] worked out at 0.75 µM; in the series with PC-3 [12], 6.29 µM; in the series with MX1 [2] it was 4.55 µM; with HCT-116 it was 3.84 µM; in the series on CCRF-CEM [3] it was 1.55 µM; in the series on CCRF-CEM [5], 1.04 µM. Besides, the IC50 in [28] was found to be 5.52 µM. Also, the Activity in the series with PC-3 [14] is reported as 69%; with Mus musculus [15], 6%; in the series on Mus musculus [30], “Non-toxic”; in the series with Mus musculus [31], 6%; with MX1 [32], 52%; with Mus musculus [26], “Non-toxic”. In the series on Nucleic Acid, the outcome was Active. For the same molecule, the “Ratio IC50” value in the series on CCRF-CEM [8] turned out to be 1.39; with CCRF-CEM [9] it was 2.07.
